Results from ChEMBL document CHEMBL1140935, “Potent and selective inhibitors of breast cancer resistance protein (ABCG2) derived from the p-glycoprotein (ABCB1) modulator tariquidar” (J Med Chem, 2009).
pIC50: −log10 of the molar value. Active and inactive are the calls of the source. The calls are words filed in the database; no cut-off is given here.

Columns and labels:
[1] = molecular target: T1, Broad substrate specificity ATP-binding cassette transporter ABCG2 (Homo sapiens, UniProt Q9UNQ0); test: Inhibition of ABCG2 overexpressed in human MCF7/Topo cells by flow cytometric-based mitoxantrone efflux assay; format: cell-based
T1 sequence (Q9UNQ0 whole entry): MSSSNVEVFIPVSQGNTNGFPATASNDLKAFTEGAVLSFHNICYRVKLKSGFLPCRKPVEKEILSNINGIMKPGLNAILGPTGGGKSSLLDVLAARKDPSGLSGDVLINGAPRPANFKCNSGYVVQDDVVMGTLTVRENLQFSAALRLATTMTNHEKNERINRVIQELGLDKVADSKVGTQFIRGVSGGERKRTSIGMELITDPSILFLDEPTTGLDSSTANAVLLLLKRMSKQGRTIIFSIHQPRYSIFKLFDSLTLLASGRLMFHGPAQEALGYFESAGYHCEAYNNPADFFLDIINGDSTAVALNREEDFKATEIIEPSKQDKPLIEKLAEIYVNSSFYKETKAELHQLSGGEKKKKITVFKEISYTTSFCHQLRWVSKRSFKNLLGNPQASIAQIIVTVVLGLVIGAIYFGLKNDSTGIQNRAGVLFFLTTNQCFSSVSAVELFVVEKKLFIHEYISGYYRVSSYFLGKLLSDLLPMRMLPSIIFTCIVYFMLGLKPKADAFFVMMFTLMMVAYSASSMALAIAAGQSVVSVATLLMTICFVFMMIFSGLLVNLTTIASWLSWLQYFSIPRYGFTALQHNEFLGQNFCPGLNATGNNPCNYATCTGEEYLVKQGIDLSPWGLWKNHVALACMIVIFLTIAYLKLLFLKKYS
How it was run: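 MCF-7/Topo cells, 1 × 10^6/mL, incubated 30 min at 37 °C/5% CO2 with 20 µM mitoxantrone and graded modulator; washed, 1 h efflux in drug-free medium at 37 °C, PBS resuspension, flow cytometry.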

[2] = molecular target: T1, Broad substrate specificity ATP-binding cassette transporter ABCG2; test: Inhibition of ABCG2 over-expressed in human MCF7/Topo cells at 7 to 10 uM by flow cytometric-based mitoxantrone efflux assay relative to fumitremorgin C; format: cell-based
How it was run: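 MCF-7/Topo cells, 1 × 10^6/mL, loaded 30 min at 37 °C with 20 µM mitoxantrone plus compound, then 1 h efflux in drug-free medium; flow cytometry. Maximal inhibition = effect at highest tested concentration (7 or 10 µM) relative to 10 µM fumitremorgin C (100%, ice-kept sample); geometric mean fluorescence.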

[3] = molecular target: T2, ATP-dependent translocase ABCB1 (Homo sapiens, UniProt P08183); test: Inhibition of ABCB1 overexpressed in human KBv1 cells by flow cytometric-based calcein-AM efflux assay; format: cell-based
T2 sequence (P08183 whole entry): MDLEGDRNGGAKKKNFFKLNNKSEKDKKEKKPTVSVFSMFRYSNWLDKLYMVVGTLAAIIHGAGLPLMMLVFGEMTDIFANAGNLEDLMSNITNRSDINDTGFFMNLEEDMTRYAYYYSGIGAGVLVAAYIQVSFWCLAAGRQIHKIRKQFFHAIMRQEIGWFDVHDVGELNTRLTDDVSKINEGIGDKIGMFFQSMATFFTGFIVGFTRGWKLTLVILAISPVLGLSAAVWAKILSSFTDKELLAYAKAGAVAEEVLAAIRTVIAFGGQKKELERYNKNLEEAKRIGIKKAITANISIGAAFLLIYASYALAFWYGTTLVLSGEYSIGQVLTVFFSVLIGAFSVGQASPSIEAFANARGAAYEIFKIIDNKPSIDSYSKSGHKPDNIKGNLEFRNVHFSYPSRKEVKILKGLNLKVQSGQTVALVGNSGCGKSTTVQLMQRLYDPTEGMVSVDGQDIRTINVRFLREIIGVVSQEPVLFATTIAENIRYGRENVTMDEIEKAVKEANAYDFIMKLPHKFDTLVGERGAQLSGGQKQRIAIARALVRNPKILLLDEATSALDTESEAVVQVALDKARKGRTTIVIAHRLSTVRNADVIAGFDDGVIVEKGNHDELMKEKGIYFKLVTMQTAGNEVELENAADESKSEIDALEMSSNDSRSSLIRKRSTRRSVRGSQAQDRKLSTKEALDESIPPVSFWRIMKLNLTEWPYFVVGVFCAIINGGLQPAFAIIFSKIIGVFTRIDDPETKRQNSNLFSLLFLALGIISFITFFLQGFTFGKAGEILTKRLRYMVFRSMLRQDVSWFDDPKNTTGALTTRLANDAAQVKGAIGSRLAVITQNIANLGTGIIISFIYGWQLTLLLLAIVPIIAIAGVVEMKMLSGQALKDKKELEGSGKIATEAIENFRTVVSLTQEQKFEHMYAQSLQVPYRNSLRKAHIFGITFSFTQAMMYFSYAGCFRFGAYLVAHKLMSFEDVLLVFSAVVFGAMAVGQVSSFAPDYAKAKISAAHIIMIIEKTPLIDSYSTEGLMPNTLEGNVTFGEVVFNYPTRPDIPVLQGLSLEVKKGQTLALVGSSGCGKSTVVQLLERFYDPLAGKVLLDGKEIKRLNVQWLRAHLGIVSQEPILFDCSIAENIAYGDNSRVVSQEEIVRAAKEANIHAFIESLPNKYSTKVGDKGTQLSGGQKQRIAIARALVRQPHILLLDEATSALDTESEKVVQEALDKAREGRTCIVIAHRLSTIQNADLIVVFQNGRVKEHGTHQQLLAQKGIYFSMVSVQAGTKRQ

[4] = molecular target: T3, ATP-binding cassette sub-family C member 2 (Homo sapiens, UniProt Q92887); test: Inhibition of ABCC2 overexpressed in MDCK cells […] by flow cytometric-based chloromethylfluorescein-diacetate accumulation assay; format: cell-based
T3 sequence (Q92887 whole entry): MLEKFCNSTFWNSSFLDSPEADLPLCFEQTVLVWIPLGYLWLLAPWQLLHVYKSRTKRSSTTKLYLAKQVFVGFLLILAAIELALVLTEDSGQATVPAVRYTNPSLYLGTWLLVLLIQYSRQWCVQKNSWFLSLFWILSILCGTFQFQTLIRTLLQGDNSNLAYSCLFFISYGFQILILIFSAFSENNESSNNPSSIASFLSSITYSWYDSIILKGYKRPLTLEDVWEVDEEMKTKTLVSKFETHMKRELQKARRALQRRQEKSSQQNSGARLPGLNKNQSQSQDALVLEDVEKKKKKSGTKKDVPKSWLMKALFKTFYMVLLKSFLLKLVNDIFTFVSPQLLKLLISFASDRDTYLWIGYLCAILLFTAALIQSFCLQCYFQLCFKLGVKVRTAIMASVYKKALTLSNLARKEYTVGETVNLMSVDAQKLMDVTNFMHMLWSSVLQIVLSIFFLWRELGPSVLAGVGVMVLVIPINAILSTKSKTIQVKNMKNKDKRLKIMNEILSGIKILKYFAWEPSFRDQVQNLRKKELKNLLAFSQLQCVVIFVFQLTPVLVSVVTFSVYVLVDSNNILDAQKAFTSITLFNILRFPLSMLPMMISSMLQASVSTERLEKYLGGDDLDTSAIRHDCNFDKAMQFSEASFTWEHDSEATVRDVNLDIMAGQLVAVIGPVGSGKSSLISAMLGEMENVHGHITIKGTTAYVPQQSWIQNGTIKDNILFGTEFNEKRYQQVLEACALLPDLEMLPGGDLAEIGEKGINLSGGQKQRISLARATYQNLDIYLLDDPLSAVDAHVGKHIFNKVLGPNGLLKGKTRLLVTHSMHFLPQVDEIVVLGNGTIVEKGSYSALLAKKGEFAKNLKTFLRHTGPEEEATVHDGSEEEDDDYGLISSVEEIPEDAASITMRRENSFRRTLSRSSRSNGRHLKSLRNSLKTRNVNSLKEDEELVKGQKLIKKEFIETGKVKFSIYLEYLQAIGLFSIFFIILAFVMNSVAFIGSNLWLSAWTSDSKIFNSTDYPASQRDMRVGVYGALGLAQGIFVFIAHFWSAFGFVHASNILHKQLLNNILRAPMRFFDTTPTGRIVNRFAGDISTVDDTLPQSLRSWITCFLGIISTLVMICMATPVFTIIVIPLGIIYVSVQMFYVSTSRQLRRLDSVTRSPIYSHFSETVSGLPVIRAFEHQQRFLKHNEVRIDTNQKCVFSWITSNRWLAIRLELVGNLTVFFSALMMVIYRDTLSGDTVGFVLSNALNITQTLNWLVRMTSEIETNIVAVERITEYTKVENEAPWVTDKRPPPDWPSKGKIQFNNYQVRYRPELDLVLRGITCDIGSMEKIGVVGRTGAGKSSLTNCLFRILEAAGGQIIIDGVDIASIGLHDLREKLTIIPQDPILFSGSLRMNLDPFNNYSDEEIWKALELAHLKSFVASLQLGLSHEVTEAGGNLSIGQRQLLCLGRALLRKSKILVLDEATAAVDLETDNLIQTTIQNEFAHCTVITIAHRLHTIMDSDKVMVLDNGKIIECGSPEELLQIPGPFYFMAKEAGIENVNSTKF

[5] = tested on: MCF7; test: Potentiation of ABCG2 positive topotecan-induced cytotoxicity in topotecan-resistant human MCF7 cells at 100 nM by chemosensitivity assay
[6] = molecular target: T3, ATP-binding cassette sub-family C member 2; test: Inhibition of ABCC2 overexpressed in MDCK cells […] up to 50 uM by flow cytometric-based chloromethylfluorescein-diacetate accumulation assay; format: cell-based; details: dog
[7] = tested on: MCF7; test: Cytotoxicity against ABCG2 positive topotecan-resistant human MCF7 cells up to 500 uM by chemosensitivity assay; format: functional, cell-based
How it was run: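 MCF-7/Topo cells (ABCG2-overexpressing, kept in EMEM with 5% FCS and 0.55 µM topotecan) were seeded into 96-well plates and grown 2-3 days. Test compound alone was then given under permanent exposure, against vehicle, with 16 wells per concentration. Cells were fixed with glutardialdehyde at various times and stained with crystal violet. A578 was read and corrected T/C% calculated.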

[8] = molecular target: T4, ABCB1 (Homo sapiens, UniProt P08183); test: (§1) Inhibition of ABCB1 overexpressed in human KBv1 cells at 10 uM by flow cytometric-based calcein-AM efflux assay; format: cell-based; details: KBv1 cells overexpressing ABCB1, probe calcein-AM
T4 sequence (P08183 whole entry): as the sequence (P08183 whole entry) above
How it was run: (§2)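 Done on KBv1 cells (ABCB1-overexpressing KB subclone), maintained in DMEM with 10% FCS and 270 ng/mL vinblastine. Intracellular calcein fluorescence from calcein-AM was measured by flow cytometry in the presence of test compound.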

[9] = Cytotoxicity against ABCG2 negative human U373MG cells by chemosensitivity assay; format: ADME, cell-based; details: u-373mg atcc
How it was run: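 Proliferating ABCG2/ABCB1-nonexpressing U-373 MG glioblastoma cells (EMEM, 5% FCS, 37 °C, 5% CO2) seeded in 96-well plates, medium replaced after 2-3 days with drug or vehicle (1000-fold feed solutions); 16 wells per concentration. Cells fixed with glutardialdehyde at various times, stained with crystal violet, absorbance 578 nm; corrected T/C and cytocidal effect calculated.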

[10] = tested on: MCF7; test: Cytotoxicity against ABCG2 positive topotecan-resistant human MCF7 cells up to 100 nM by chemosensitivity assay
[11] = molecular target: T2, ATP-dependent translocase ABCB1; test: as §1; format: cell-based; details: kbv1, 10 µM; how it was run: as §2
[12] = molecular target: T4, ABCB1; test: Inhibition of ABCB1 overexpressed in human KBv1 cells at 100 uM by flow cytometric-based calcein-AM efflux assay; format: cell-based; details: KBv1 cells overexpressing ABCB1, probe calcein-AM; how it was run: as §2

Row | Compound | pIC50 [1] | inhibition (INH) [2] [%] | pIC50 [3] | pIC50 [4] | Activity [6] | also measured
1 | COC(=O)c1ccc(C(=O)Nc2ccc(CCN3CCc4cc(OC)c(OC)cc4C3)cc2)cc1NC(=O)c1cnc(C)cn1 | 6.26 | 44 | < 4.24 | < 4.70 | – | –
2 | COC(=O)c1ccc(C(=O)Nc2ccc(CCN3CCc4cc(OC)c(OC)cc4C3)cc2)cc1NC(=O)c1ccc2ccccc2n1 | 7.22 | 56 | < 4.54 | < 4.70 | – | Activity [5]: Active
3 | COc1cc2c(cc1OC)CN(CCc1ccc(NC(=O)c3cc(NC(=O)c4cnc5ccccc5c4)c(OC)c(OC)c3)cc1)CC2 | 6.07 | 36 | < 4.77 | – | Not Active | –
4 | COc1ccc(C(=O)Nc2ccc(CCN3CCc4cc(OC)c(OC)cc4C3)cc2)cc1NC(=O)c1cnc2ccccc2c1 | 6.50 | 63 | < 5.22 | – | Not Active | –
5 | COc1ccc2c3c([nH]c2c1)[C@H](CC(C)C)N1C(=O)[C@H](CCC(=O)OC(C)(C)C)NC(=O)[C@@H]1C3 | – | – | – | < 4.30 | – | Activity [7]: Active; inhibition at 10 µM [8]: 1.6%; Activity [5]: Active
6 | COC(=O)c1ccc(C(=O)Nc2ccc(CCN3CCc4cc(OC)c(OC)cc4C3)cc2)cc1NC(=O)c1cnc2ccccc2c1 | 6.92 | 41 | 5.02 | – | Not Active | Activity [9]: Toxic; Activity [10]: Active
7 | CCCCC/C=C\C\C=C/C=C/C=C/[C@@H](SC[C@@H](NC(=O)CC[C@H](N)C(=O)O)C(=O)NCC(=O)O)[C@@H](O)CCCC(=O)O [LEUKOTRIEN C4] | – | – | – | > 6.82 | – | –
8 | COc1cc2c(cc1OC)CN(CCc1ccc(NC(=O)c3cccc4c(=O)c5cccc(OC)c5[nH]c34)cc1)CC2 | – | 46 | – | – | Not Active | –
9 | COC(=O)c1ccc(C(=O)Nc2ccc(CCN3CCc4cc(OC)c(OC)cc4C3)cc2)cc1NC(=O)c1ccc2ncccc2c1 | 6.75 | 25 | – | – | – | Activity [11]: Not Active
10 | CN(C)C(=O)CCSC(SCCC(=O)O)c1cccc(/C=C/c2ccc3ccc(Cl)cc3n2)c1 (stereo unspecified) [MK-571] | – | – | – | < 6.00 | – | –
11 | COc1cc(NC(=O)c2cnc3ccccc3c2)cc(C(=O)Nc2ccc(CCN3CCc4cc(OC)c(OC)cc4C3)cc2)c1 | 6.01 | 43 | < 4.82 | – | Not Active | –
12 | COC(=O)c1ccc(C(=O)Nc2ccc(CCN3CCc4cc(OC)c(OC)cc4C3)cc2)cc1NC(=O)c1cccnc1 | 5.99 | 47 | < 4.85 | < 4.70 | – | –
13 | COC(=O)c1ccc(C(=O)Nc2ccc(CCN3CCc4cc(OC)c(OC)cc4C3)cc2)cc1NC(=O)c1cnc2ccccc2n1 | 6.74 | 55 | < 4.47 | – | – | –
14 | COc1cc2c(cc1OC)CN(CCc1ccc(NC(=O)c3ccc(C)c(NC(=O)c4cnc5ccccc5c4)c3)cc1)CC2 | 5.70 | 52 | < 4.82 | < 4.30 | – | –
15 | COC(=O)c1ccc(C(=O)Nc2ccc(CCN3CCc4cc(OC)c(OC)cc4C3)cc2)cc1NC(=O)c1cnccn1 | 6.20 | 38 | < 4.70 | < 4.30 | – | –
16 | COc1cc2c(cc1OC)CN(CCc1ccc(NC(=O)c3cc(OC)c(OC)cc3NC(=O)c3cnc4ccccc4c3)cc1)CC2 | 6.04 | 39 | – | – | Not Active | –
17 | COc1ccc2c3c([nH]c2c1)[C@H](C=C(C)C)N1C(=O)[C@@H]2CCCN2C(=O)[C@@H]1C3 [FUMITREMORGIN] | < 4.96 | 100 | – | – | Not Active | inhibition at 10 µM [8]: 0.8%; inhibition at 100 µM [12]: 22%
